In ChEMBL document CHEMBL4400582, “Identification of Imidazo[1,2-b]pyridazine Derivatives as Potent, Selective, and Orally Active Tyk2 JH2 Inhibitors” (ACS Med Chem Lett, 2019):
Converted amounts (≈) assume the structure as drawn. The source made the active and inactive calls. The calls are words filed in the database; no cut-off is given here.

Columns and labels:
[1] = target: T1, Non-receptor tyrosine-protein kinase TYK2 (Homo sapiens, UniProt P29597); experiment: Inhibition of fluorescein-labeled kinase tracer binding to His-TVMV-fused TYK2 JH2 domain (575 to 869 residues) (unknown origin) measured after 90 mins by HTRF assay
T1 sequence (P29597 whole entry, the tested form may be a part): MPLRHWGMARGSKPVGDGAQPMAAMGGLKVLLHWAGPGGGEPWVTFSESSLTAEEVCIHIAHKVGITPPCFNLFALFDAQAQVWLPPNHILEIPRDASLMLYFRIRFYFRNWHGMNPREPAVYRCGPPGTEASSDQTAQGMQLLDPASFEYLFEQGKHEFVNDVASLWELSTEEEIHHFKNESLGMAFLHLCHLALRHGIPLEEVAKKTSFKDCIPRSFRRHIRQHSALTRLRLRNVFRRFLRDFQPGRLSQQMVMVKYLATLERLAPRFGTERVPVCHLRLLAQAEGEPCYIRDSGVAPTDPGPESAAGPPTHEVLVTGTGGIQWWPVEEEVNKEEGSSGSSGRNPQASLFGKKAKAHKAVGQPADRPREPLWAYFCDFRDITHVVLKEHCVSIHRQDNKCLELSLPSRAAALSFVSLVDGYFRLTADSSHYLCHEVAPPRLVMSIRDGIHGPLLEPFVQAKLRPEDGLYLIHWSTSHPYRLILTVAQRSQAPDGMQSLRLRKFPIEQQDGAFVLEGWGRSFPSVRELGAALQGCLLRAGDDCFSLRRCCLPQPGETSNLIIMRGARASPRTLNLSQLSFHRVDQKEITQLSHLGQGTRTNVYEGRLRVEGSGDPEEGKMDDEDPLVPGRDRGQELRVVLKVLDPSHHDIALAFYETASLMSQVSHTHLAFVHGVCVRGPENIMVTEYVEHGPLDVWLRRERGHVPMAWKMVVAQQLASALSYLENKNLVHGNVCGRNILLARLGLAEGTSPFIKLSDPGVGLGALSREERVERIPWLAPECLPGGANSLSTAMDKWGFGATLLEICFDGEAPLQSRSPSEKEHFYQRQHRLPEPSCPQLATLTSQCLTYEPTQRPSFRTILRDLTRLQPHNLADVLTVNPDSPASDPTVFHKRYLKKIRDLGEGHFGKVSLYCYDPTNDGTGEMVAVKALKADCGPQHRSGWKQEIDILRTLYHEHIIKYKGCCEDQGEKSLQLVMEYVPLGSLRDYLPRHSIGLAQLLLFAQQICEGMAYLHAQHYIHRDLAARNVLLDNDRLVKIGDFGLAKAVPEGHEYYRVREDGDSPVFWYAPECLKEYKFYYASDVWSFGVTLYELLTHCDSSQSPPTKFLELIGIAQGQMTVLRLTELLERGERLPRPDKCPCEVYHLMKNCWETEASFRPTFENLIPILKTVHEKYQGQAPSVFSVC

[2] = target: T1, Non-receptor tyrosine-protein kinase TYK2; experiment: Inhibition of TYK2 JH2 domain in human whole blood assessed as decrease in IFNalpha/IL2-induced STAT phosphorylation preincubated for 1 hr followed by IFNalpha/IL2 stimulation and measured after 15 mins by fluorescence assay; assay type: tissue-based
[3] = target: T1, Non-receptor tyrosine-protein kinase TYK2; experiment: Inhibition of TYK2 JH2 domain in IFNalpha/IL23-stimulated human Kit225 cells by luciferase reporter assay
[4] = Permeability of the compound in human Caco2 cells; assay type: ADME, cell-based; details: Caco-2, read-out: permeability
[5] = Stability in human liver microsomes assessed as parent compound remaining; assay type: ADME, Microsome
In short: (§1)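 Compound was incubated 10 min with human, rat or mouse liver microsomes. Parent remaining is reported as percent.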

[6] = Stability in rat liver microsomes assessed as parent compound remaining; assay type: ADME, Microsome; in short: as §1
[7] = Stability in mouse liver microsomes assessed as parent compound remaining; assay type: ADME, Microsome; in short: as §1
[8] = Cmax in cynomolgus monkey at 10 mg/kg, po; assay type: ADME, organism-based, Macaca fascicularis; set-up: dose 10 mg/kg, route oral; details: in vivo
In short: (§2)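 Oral PK in the listed species. Vehicle 5:5:90 TPGS/EtOH/PEG300. An IV arm was dosed at 2 mg/kg.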

[9] = Oral bioavailability in dog at 10 mg/kg; assay type: ADME, organism-based, Canis lupus familiaris; details: in vivo; in short: as §2
[10] = Clearance in mouse at 2 mg/kg, iv; details: in vivo
[11] = AUC (0 to 24 hrs) in mouse at 10 mg/kg, po; assay type: ADME, organism-based; set-up: time < 24 hr, dose 10 mg/kg, route oral; details: in vivo; in short: as §2
[12] = Cmax in mouse at 10 mg/kg, po; assay type: ADME, organism-based; set-up: dose 10 mg/kg, route oral; details: in vivo; in short: as §2
[13] = Oral bioavailability in mouse at 10 mg/kg; assay type: ADME, organism-based; details: in vivo; in short: as §2
[14] = Clearance in dog at 10 mg/kg, po; assay type: ADME, organism-based, Canis lupus familiaris; details: in vivo; in short: as §2
[15] = Clearance in cynomolgus monkey at 10 mg/kg, po; assay type: ADME, organism-based, Macaca fascicularis; details: in vivo; in short: as §2
[16] = AUC (0 to 24 hrs) in cynomolgus monkey at 10 mg/kg, po; assay type: ADME, organism-based, Macaca fascicularis; set-up: time < 24 hr, dose 10 mg/kg, route oral; details: in vivo; in short: as §2
Rattus norvegicus [17] = experiment: Inhibition of IL12/IL18-induced IFNgamma production in Lewis rat at 10 mg/kg, po pretreated for 1 hr followed by IL12 stimulation for 1 hr and subsequent IL18 addition and measured after 3 hrs by ELISA relative to control; assay type: functional
In short: (§3)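 Rats were dosed in 5:5:90 TPGS/EtOH/PEG300, challenged with IL-12 1 h later and with IL-18 a further hour later. Plasma was collected 5 h after dosing for IFNγ levels. Inhibition is relative to vehicle.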

Rattus norvegicus [18] = experiment: Inhibition of IL12/IL18-induced IFNgamma production in Lewis rat at 1 mg/kg, po pretreated for 1 hr followed by IL12 stimulation for 1 hr and subsequent IL18 addition and measured after 3 hrs by ELISA relative to control; assay type: functional; in short: as §3
Rattus norvegicus [19] = experiment: Antiarthritic activity in incomplete Freund's adjuvant-induced Lewis rat arthritis model assessed as reduction in paw volume at 5 to 10 mg/kg, po bid for 20 days by plethysmometric method; assay type: functional, organism-based
In short: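 Rat adjuvant arthritis. Adjuvant was given on day zero. Compound was dosed twice daily from day 0 to day 20 in 5:5:90 TPGS/EtOH/PEG300. Paw volume was measured periodically.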

[20] = Oral bioavailability in rat at 10 mg/kg; assay type: ADME, organism-based; details: in vivo; in short: as §2
[21] = Oral bioavailability in cynomolgus monkey at 10 mg/kg; assay type: ADME, organism-based, Macaca fascicularis; details: in vivo; in short: as §2
[22] = Clearance in rat at 10 mg/kg, po; assay type: ADME, organism-based; details: in vivo; in short: as §2
[23] = AUC (0 to 24 hrs) in dog at 10 mg/kg, po; assay type: ADME, organism-based, Canis lupus familiaris; set-up: time < 24 hr, dose 10 mg/kg, route oral; details: in vivo; in short: as §2
[24] = AUC (0 to 24 hrs) in rat at 10 mg/kg, po; assay type: ADME, organism-based; set-up: time < 24 hr, dose 10 mg/kg, route oral; details: in vivo; in short: as §2
Rattus norvegicus [25] = experiment: Inhibition of IL12/IL18-induced IFNgamma production in po dosed Lewis rat pretreated for 1 hr followed by IL12 stimulation for 1 hr and subsequent IL18 addition and measured after 3 hrs by ELISA; assay type: functional, organism-based; in short: as §3
[26] = Cmax in dog at 10 mg/kg, po; assay type: ADME, organism-based, Canis lupus familiaris; set-up: dose 10 mg/kg, route oral; details: in vivo; in short: as §2
[27] = Cmax in rat at 10 mg/kg, po; assay type: ADME, organism-based; set-up: dose 10 mg/kg, route oral; details: in vivo; in short: as §2
[28] = Aqueous solubility of the compound at pH 6.5; assay type: physicochemical; details: buffer
[29] = Aqueous solubility of the compound at pH 1; assay type: physicochemical; details: buffer

| SMILES | Ki [1] | IC50 [2] | IC50 [3] | other results |
| --- | --- | --- | --- | --- |
| CNc1cc(Nc2cccn(-c3cc(C)n(C)n3)c2=O)nn2c(C(=O)N[C@@H]3C[C@@H]3F)cnc12 | 0.015 nM | 90 nM | 22 nM | – |
| CNc1cc(Nc2cccn(-c3ncccc3F)c2=O)nn2c(C(=O)NC3CC3)cnc12 | 0.12 nM | 313 nM | 61 nM | Papp [4]: 5.9 ×10⁻⁶ cm/s |
| CNc1cc(Nc2cccn(-c3ccccn3)c2=O)nn2c(C(=O)NC3CC3)cnc12 | 0.34 nM | 382 to 398 nM | 94 nM | Papp [4]: 16.9 ×10⁻⁶ cm/s |
| CNc1cc(Nc2cccn(-c3ccccn3)c2=O)nn2c(C(=O)N[C@@H]3C[C@@H]3F)cnc12 | – | – | – | Cmax [8]: 1.8 µM; bioavailability [9]: 50%; clearance [10]: 16 mL/min/kg; AUC(0-t) at 24 h [11]: 19 µM·h; Cmax [12]: 15 µM; bioavailability [13]: 86%; CL/F [14]: 25 mL/min/kg; CL/F [15]: 17 mL/min/kg; AUC(0-t) at 24 h [16]: 11 µM·h; inhibition in vivo at 10 mg/kg (Rattus norvegicus [17]): 77%; inhibition in vivo at 1 mg/kg (Rattus norvegicus [18]): 45%; Activity (Rattus norvegicus [19]): Active; bioavailability [20]: 114%; bioavailability [21]: 46%; CL/F [22]: 7.8 mL/min/kg; AUC(0-t) at 24 h [23]: 8 µM·h; AUC(0-t) at 24 h [24]: 57 µM·h; inhibition (Rattus norvegicus [25]): Dose-dependent effect; Cmax [26]: 0.93 µM; Cmax [27]: 9.4 µM |
| CNc1cc(Nc2cccn(-c3ccc(C)nn3)c2=O)nn2c(C(=O)NC3CC3)cnc12 | 0.091 nM | 247 nM | 147 nM | – |
| CNc1cc(Nc2cccn(-c3ncc(F)cn3)c2=O)nn2c(C(=O)NC3CC3)cnc12 | 0.38 nM | 464 nM | 235 nM | – |
| CNc1cc(Nc2cccn(-c3cccc(F)n3)c2=O)nn2c(C(=O)N[C@@H]3C[C@@H]3F)cnc12 | 0.024 nM | 136 nM | 12 nM | – |
| CNc1cc(Nc2cccn(-c3ccc(C#N)cc3)c2=O)nn2c(C(=O)NC3CC3)cnc12 | 0.2 nM | 268 nM | 90 nM | solubility [28]: < 1 µg/mL; Stability [5]: 92%; Stability [6]: 77%; solubility [29]: 2 µg/mL (≈ 4.54 µM); Stability [7]: 71% |
| CNc1cc(Nc2cccn(-c3ccncc3)c2=O)nn2c(C(=O)NC3CC3)cnc12 | 0.29 nM | 346 nM | 148 nM | Papp [4]: 3.8 ×10⁻⁶ cm/s |
| CNc1cc(Nc2cccn(-c3ccccn3)c2=O)nn2c(C(=O)NC(C)C)cnc12 | 0.13 nM | 750 nM | 153 nM | – |
| CNc1cc(Nc2cccn(C3CC3)c2=O)nn2c(C(=O)NC3CC3)cnc12 | 0.33 nM | 817 nM | 131 nM | Stability [5]: 88%; Stability [6]: 71%; Stability [7]: 39% |

Second part, led by results:

| Ki [1] | IC50 [2] | IC50 [3] | SMILES | other results |
| --- | --- | --- | --- | --- |
| 0.07 nM | 811 nM | 111 nM | CNc1cc(Nc2cccn(-c3ccc(C(C)(C)O)cc3)c2=O)nn2c(C(=O)NC3CC3)cnc12 | – |
| 0.29 nM | 285 nM | 84 nM | CNc1cc(Nc2cccn(-c3ccccn3)c2=O)nn2c(C(=O)NCC(C)(C)CO)cnc12 | – |
| 0.74 nM | Nd(Insoluble) | 614 nM | CNc1cc(Nc2cccn(C)c2=O)nn2c(C(=O)NC3CC3)cnc12 | Stability [5]: 56%; Stability [6]: 63%; Stability [7]: 10% |
| 0.035 nM | 85 nM | 26 nM | CNc1cc(Nc2cccn(-c3ccc(F)cn3)c2=O)nn2c(C(=O)N[C@@H]3C[C@@H]3F)cnc12 | – |
| 0.48 nM | 340 nM | 135 nM | CNc1cc(Nc2cccn(-c3cc(C)n(C)n3)c2=O)nn2c(C(=O)NC3CC3)cnc12 | Papp [4]: 14.2 ×10⁻⁶ cm/s |
| 0.15 nM | 236 nM | 99 nM | CNc1cc(Nc2cccn(-c3ccc(F)cn3)c2=O)nn2c(C(=O)NC3CC3)cnc12 | – |
| 0.26 nM | 384 nM | 60 nM | CNc1cc(Nc2cccn(-c3ccccn3)c2=O)nn2c(C(=O)NC3CCC3)cnc12 | – |
| 0.018 nM | 63 nM | 41 nM | CNc1cc(Nc2cccn(-c3ccc(C)nn3)c2=O)nn2c(C(=O)N[C@@H]3C[C@@H]3F)cnc12 | – |
| 0.22 nM | 371 nM | 70 nM | CNc1cc(Nc2cccn(-c3cccc(F)n3)c2=O)nn2c(C(=O)NC3CC3)cnc12 | – |
